Active and inactive are the calls of the source. The rule behind the calls is not given here. A value given as a limit tells only on which side of the number the result lay.

A short description of data set [1]: Mutagenicity in Salmonella typhimurium TA98 at 5 to 100 uM incubated for 96 hrs by Ames fluctuation assay. Conditions: salmonella enterica subsp. enterica serovar typhimurium, dose 5-100 µM. Type of data set: toxicity. An outline of the steps:
(§1)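 Fluctuation format in 384-well plates at 37 °C for 96 h. Tested at 5, 10, 50 and 100 μM, 48 replicates per concentration, with and without rat liver S9. Revertant wells counted when OD430/OD570 > 1.0, compared with control by one-tailed Fisher's exact test. Parallel bacterial cytotoxicity test (OD650) at 0.6–100 μM, with growth below 60% of control flagged as cytotoxic.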
In general terms: In the Ames test, an excess of revertant colonies over the control signals mutagenicity.

The nature of data set [2]: Mutagenicity in Salmonella typhimurium TA100 at 5 to 100 uM incubated for 96 hrs by Ames fluctuation assay. Format: toxicity. Conditions: salmonella enterica subsp. enterica serovar typhimurium, dose 5-100 µM. In outline:
as §1

The nature of data set [3]: Mutagenicity in Salmonella typhimurium TA1537 at 5 to 100 uM incubated for 96 hrs by Ames fluctuation assay. Type of data set: toxicity. The note with it: salmonella enterica subsp. enterica serovar typhimurium, dose 5-100 µM. An outline of the steps:
as §1

Data set [4] is described as follows: Mutagenicity in Salmonella typhimurium TA1535 at 5 to 100 uM incubated for 96 hrs by Ames fluctuation assay. Format: toxicity. Conditions: salmonella enterica subsp. enterica serovar typhimurium, dose 5-100 µM. An outline of the steps:
as §1

Data set [5] in a line: Mutagenicity in Salmonella typhimurium TA98 at 5 to 100 uM incubated for 96 hrs in presence of rat liver S9 fraction by Ames fluctuation assay. Type of data set: toxicity, subcellular. Conditions: salmonella enterica subsp. enterica serovar typhimurium, s9, 96 h, dose 5-100 µM. An outline of the steps:
as §1

Data set [6] is described as follows: Mutagenicity in Salmonella typhimurium TA100 at 5 to 100 uM incubated for 96 hrs in presence of rat liver S9 fraction by Ames fluctuation assay. Format: toxicity, subcellular. Conditions: salmonella enterica subsp. enterica serovar typhimurium, s9, 96 h, dose 5-100 µM. An outline of the steps: as §1
Data set [7] is described as follows: Mutagenicity in Salmonella typhimurium TA1537 at 5 to 100 uM incubated for 96 hrs in presence of rat liver S9 fraction by Ames fluctuation assay. Format: toxicity, subcellular. The note with it: salmonella enterica subsp. enterica serovar typhimurium, s9, 96 h, dose 5-100 µM. An outline of the steps: as §1
Data set [8] is described as follows: Mutagenicity in Salmonella typhimurium TA1535 at 5 to 100 uM incubated for 96 hrs in presence of rat liver S9 fraction by Ames fluctuation assay. Format: toxicity, subcellular. The note with it: salmonella enterica subsp. enterica serovar typhimurium, s9, 96 h, dose 5-100 µM. An outline of the steps: as §1
A short description of data set [9]: Toxicity in Sprague-Dawley rat assessed as at 1 mg/kg, iv. The note with it: in vivo.
Data set [10] is described as follows: Toxicity in Sprague-Dawley rat assessed as at 5 mg/kg, po. Conditions: in vivo.
A short description of data set [11]: Unbound brain-to-plasma concentration ratio in Han Wistar rat at 10 mg/kg,po and measured after 16 hrs by LC-MS/MS analysis. Type of data set: ADME, organism-based. Conditions: read-out: K(p,uu,brain).
Data set [12] is described as follows: Dissociation constant, pKa of compound by pH-metric titration method. Type of data set: physicochemical.
Data set [13] can be described thus: Mutagenicity in Salmonella typhimurium TA98 at 5 to 50 uM incubated for 96 hrs by Ames fluctuation assay. Type of data set: toxicity. Conditions: salmonella enterica subsp. enterica serovar typhimurium, dose 5-50 µM. An outline of the steps: as §1
A short description of data set [14]: Mutagenicity in Salmonella typhimurium TA100 at 5 to 50 uM incubated for 96 hrs by Ames fluctuation assay. Type of data set: toxicity. Conditions: salmonella enterica subsp. enterica serovar typhimurium, dose 5-50 µM. An outline of the steps:
as §1

Data set [15] can be described thus: Mutagenicity in Salmonella typhimurium TA1537 at 5 to 50 uM incubated for 96 hrs by Ames fluctuation assay. Format: toxicity. The note with it: salmonella enterica subsp. enterica serovar typhimurium, dose 5-50 µM. In outline: as §1
Data set [16] can be described thus: Mutagenicity in Salmonella typhimurium TA1535 at 5 to 50 uM incubated for 96 hrs by Ames fluctuation assay. Type of data set: toxicity. The note with it: salmonella enterica subsp. enterica serovar typhimurium, dose 5-50 µM. In outline: as §1
The nature of data set [17]: Mutagenicity in Salmonella typhimurium TA98 at 5 to 50 uM incubated for 96 hrs in presence of rat liver S9 fraction by Ames fluctuation assay. Format: toxicity, subcellular. The note with it: salmonella enterica subsp. enterica serovar typhimurium, s9, 96 h, dose 5-50 µM. In outline:
as §1

Data set [18] can be described thus: Mutagenicity in Salmonella typhimurium TA100 at 5 to 50 uM incubated for 96 hrs in presence of rat liver S9 fraction by Ames fluctuation assay. Conditions: salmonella enterica subsp. enterica serovar typhimurium, s9, 96 h, dose 5-50 µM. Type of data set: toxicity, subcellular. In outline:
as §1

The nature of data set [19]: Mutagenicity in Salmonella typhimurium TA1537 at 5 to 50 uM incubated for 96 hrs in presence of rat liver S9 fraction by Ames fluctuation assay. Type of data set: toxicity, subcellular. Conditions: salmonella enterica subsp. enterica serovar typhimurium, s9, 96 h, dose 5-50 µM. An outline of the steps:
as §1

Data set [20] is described as follows: Mutagenicity in Salmonella typhimurium TA1535 at 5 to 50 uM incubated for 96 hrs in presence of rat liver S9 fraction by Ames fluctuation assay. Conditions: salmonella enterica subsp. enterica serovar typhimurium, s9, 96 h, dose 5-50 µM. Format: toxicity, subcellular. In outline: as §1
Data set [21] is described as follows: AUC (0 to infinity) in Sprague-Dawley rat at 2 mg/kg, iv and measured upto 24 hrs by LC-MS/MS analysis. Also on record: dose 2 mg/kg, time < 24 hrs, route iv. Format: ADME, organism-based. Conditions: in vivo. In outline: (§2)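 Female BALB/c nude mice or male Sprague-Dawley rats, 6–8 weeks old, n = 3 per route. IV by tail vein in DMSO:10% captisol in saline 1:99. PO by gavage in 1% methylcellulose. […] Assayed by LC-MS/MS, non-compartmental PK, mean ± SD.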

Data set [22] can be described thus: AUC (0 to infinity) in BALB/c mouse at 3 mg/kg, iv and measured upto 24 hrs by LC-MS/MS analysis. Type of data set: ADME, organism-based. Also on record: dose 3 mg/kg, time < 24 hrs, route iv. Conditions: in vivo. In outline:
as §2

Data set [23] in a line: AUC (0 to infinity) in BALB/c mouse at 30 mg/kg, po and measured upto 24 hrs by LC-MS/MS analysis. Type of data set: ADME, organism-based. Also on record: dose 30 mg/kg, time < 24 hrs, route po. The note with it: in vivo. An outline of the steps:
as §2

A short description of data set [24]: Genotoxicity in Chinese hamster CHO-K1 cells at 8 to 1000 uM incubated for 24 hrs by micronucleus test. The note with it: cho-k1, 24 h, dose 8-1000 µM. Format: toxicity, cell-based, Cricetulus griseus. An outline of the steps: (§3)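 CHO-K1 cells, 96-well format, exposed to 8–1000 μM for either 4 h at 37 °C with rat liver S9 or 24 h at 37 °C without S9. Micronuclei detected by high-content fluorescence imaging. Positive controls were cyclophosphamide 7.2 μM and mitomycin C 0.3 μM. One-tailed two-sample equal-variance t-test.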

Data set [25] is described as follows: Genotoxicity in Chinese hamster CHO-K1 cells at 8 to 1000 uM incubated for 4 hrs in presence of rat liver S9 fraction by micronucleus test. Type of data set: toxicity, subcellular, Cricetulus griseus. Conditions: s9, 4 h, dose 8-1000 µM. In outline:
as §3

A short description of data set [26]: Metabolic stability in human hepatocytes assessed as metabolite formation at 10 uM incubated for 4 hrs by UHPLC-MS/MS analysis. Type of data set: ADME, cell-based, Hepatocyte. An outline of the steps:
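Human hepatocytes at 1.0 × 10^6 cells/mL incubated with compound at 10 μM for 0, 120 and 240 min at 37 °C. Quenched with 2 volumes of acetonitrile, centrifuged at 16,000g for 15 min, and supernatant analyzed by UHPLC-MS/MS.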

Data set [27] has as its system HCC827. Briefly: Antitumor activity against human luciferase tagged HCC827 cells xenografted in intracranial PDX BALB/c mouse model assessed as tumor regression at 10 mg/kg,po BID for 21 days by Bioluminescence imaging analysis. Format: functional, organism-based. The note with it: time 21.0 day. An outline of the steps: (§4)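 Female BALB/c nude mice given 3 × 10^5 HCC827-luc cells in 2 μL RPMI1640 into the right forebrain under anesthesia. Randomized on day 20 after inoculation, n = 10 per group. Dosed PO b.i.d. at 12 h intervals for 21 days in 1% methylcellulose, with vehicle control. Biweekly IVIS imaging 10 min after IP D-luciferin, plus biweekly body weight. Day-21 means compared by unpaired two-tailed t-test.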

Data set [28] is described as follows: Toxicity in intracranial PDX BALB/c mouse model xenografted with human luciferase tagged HCC827 cells assessed as body weight loss at 10 mg/kg,po BID for 21 days. Type of data set: organism-based. The note with it: in vivo, 504 h, time 21 day. An outline of the steps: as §4
For orientation: A xenograft is tissue or cells of one species grown in another, often human tumour cells in immunodeficient mice.

A short description of data set [29]: Toxicity in intracranial PDX BALB/c mouse model xenografted with human luciferase tagged HCC827 cells assessed as adverse clinical effects at 10 mg/kg,po BID for 21 days. Type of data set: organism-based. Conditions: in vivo, 504 h, time 21 day. In outline: as §4

As to `COc1cc2ncnc(Nc3cccc(Cl)c3F)c2cc1OCCON1CCOCC1`, the Activity result in data set [1], in data set [2], in [3], in data set [4], in [5] and in [6] was “Non-Toxic” throughout. Besides, the Activity result in [7], in data set [8], in [9] and in [10] was “Non-Toxic” throughout.
`COc1cc2ncnc(Nc3ccc(F)c(Cl)c3)c2cc1OCCON1CCOCC1`: the Activity result in [1], in [2], in data set [3], in data set [4], in data set [5] and in data set [6] was “Non-Toxic” throughout. The Activity result in data set [7] and in data set [8] was “Non-Toxic” throughout.
In the case of `COc1cc2ncnc(Nc3ccc(F)c(Cl)c3)c2cc1OCCCN1CCOCC1` [GEFITINIB], the Activity entry in data set [1], in data set [2], in data set [3], in [4], in [5] and in data set [6] was “Non-Toxic” each time. The Activity result in [7] and in data set [8] was “Non-Toxic” each time. In addition, in data set [11], the Kp uu at 16 h stood at 0.009.
Usually pKa stands for the negative logarithm of the acid dissociation constant. Turning to `NO` [HYDROXYAMINE], the pKa in [12] was 5.9.
A word on the AUC(0-inf): it is total exposure, with the tail of the curve extrapolated. A higher AUC(0-inf) goes with high exposure. Usually AUC stands for the area under the concentration-time curve, a measure of exposure. Low readings indicate low exposure, high ones high exposure. As for `COc1cc2ncnc(Nc3cccc(Cl)c3F)c2cc1OCCON1CCN(C)CC1`, the Activity result in [13], in data set [14], in data set [15], in data set [16], in [17] and in [18] was “Non-Toxic” each time. The Activity entry in data set [19], in [20], in [24], in data set [25], in data set [28] and in data set [29] was “Non-Toxic” each time. Also, the AUC(0-inf) worked out at 0.61 µM·h in [21] and 5.29 µM·h in data set [23]. In [22], this compound gave an area under the curve (AUC) of 0.866 µM·h. Further, in data set [26], the Drug metabolism was under 5%. In data set [27], the outcome was Active.

For the origin of these results see ChEMBL document CHEMBL5390273, “Discovery of a Hydroxylamine-Based Brain-Penetrant EGFR Inhibitor for Metastatic Non-Small-Cell Lung Cancer” (J Med Chem, 2023).
